Assay results reported in PMC10238757 (Pharmacology Research & Perspectives, 2023).

Tests used:
Single ascending dose = type: in vivo, human
Procedure, shortened: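 Healthy participants, double-blind cross-over between 2 cohorts of 9, randomized 6:3 drug:placebo each period. Single oral doses of 10–800 mg right after a moderate-fat breakfast (600 calories, 30% fat). Plasma sampled to 360 h (protocol first set 96 h); LLOQ 10 ng/mL. Non-compartmental analysis; dose proportionality by power model.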

healthy participants = test: Safety and tolerability, multiple ascending dose; type: in vivo, human; settings: for Abdominal pain, n occurrences (% of cohort) / All-cause AEs Grade 2, n occurrences (% of cohort) / All-cause AEs Grade 3/4, n occurrences (% of cohort) / All-cause AEs, n occurrences (% of cohort) / Constipation, n occurrences (% of cohort) / Diarrhea, n occurrences (% of cohort) / Drug-related AEs Grade 2, n occurrences (% of cohort) / Drug-related AEs Grade 3/4, n occurrences (% of cohort) / Drug-related AEs, n occurrences (% of cohort) / Headache, n occurrences (% of cohort) / MDSD, n occurrences (% of cohort): N=7
Procedure, shortened: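 AEs in healthy participants given oral test compound or placebo, recorded with grade and relation to treatment. Laboratory analyses, clinical parameters and suicidality were also monitored. Observation ran 360 h after dosing. Summaries were descriptive, with no formal statistics; parts 1–2 blinded and placebo-controlled, part 3 open-label.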

HIV-1 = settings: cited from earlier work
[1] = Relative bioavailability and food effect; type: in vivo, human; settings: 100 mg; for Tmax: human, plasma, oral, Median t max
Procedure, shortened: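 Open-label, single-dose, 3-period cross-over; 17 healthy participants; washout ≥24 days. Each received 100 mg oral as PiB fed, tablet fed or tablet fasted. Overnight fast ≥9.5 h before and ≥4 h after dosing; fed arms got a moderate-fat meal 25 min pre-dose. Non-compartmental PK. Log_e PK parameters fitted by mixed-effect models (fed/fasted, tablet/PiB fixed; participant random). Back-transformed 90% CIs for AUC_0‐24, AUC_0‐∞, Cmax.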

For `C=C(C)[C@@H]1CC[C@]2(NCCN3CCS(=O)(=O)CC3)CC[C@]3(C)[C@H](CC[C@@H]4[C@@]5(C)CC=C(C6=CC[C@@](COc7ncccc7C#N)(C(=O)O)CC6)C(C)(C)[C@@H]5CC[C@]43C)[C@@H]12` [GSK'937], the “t max, h median (range)” value (Single ascending dose; SAD 800 mg) was 18.08 (12.1–24.1) h, the “time up to which concentrations were quantifiable” value (shortened to “time up”) (Single ascending dose; after the 10-mg dose) was “up to 96 h” and the “time up” value (Single ascending dose; after the 30-mg dose, 5 of 6 participants) was at most 264 h. The “time up” value (Single ascending dose; all other doses except 1 individual in the 80-mg cohort) was at most 360 h, the AUC(0-t) (Single ascending dose; human, plasma, oral, 10 mg) was 2490 ng·h/mL and the Cmax (Single ascending dose; human, plasma, oral, 10 mg) was 39.2 ng/mL. It also gave a Tmax (Single ascending dose; human, plasma, oral, 10 mg, t max, h median (range), SAD 10 mg) of 6.98 h, a Cmax (Single ascending dose; human, plasma, oral, 30 mg) of 127 ng/mL and a half-life (Single ascending dose; human, plasma, oral, 30 mg, t 1/2 GM (%CVb), SAD 30 mg) of 75.9 h. It also gave a Tmax (Single ascending dose; human, plasma, oral, 30 mg, t max, h median (range), SAD 30 mg) of 8 h, a Cmax (Single ascending dose; human, plasma, oral, 80 mg) of 310 ng/mL and a half-life (Single ascending dose; human, plasma, oral, 80 mg, t 1/2 GM (%CVb), SAD 80 mg) of 79.1 h. The Tmax (Single ascending dose; human, plasma, oral, 80 mg, t max, h median (range), SAD 80 mg) was 7.98 h, the Cmax (Single ascending dose; human, plasma, oral, 160 mg) was 529 ng/mL and the half-life (Single ascending dose; human, plasma, oral, 160 mg, t 1/2 GM (%CVb), SAD 160 mg) was 91.8 h. It also gave a Tmax (Single ascending dose; human, plasma, oral, 160 mg, t max, h median (range), SAD 160 mg) of 7.95 h, a Cmax (Single ascending dose; human, plasma, oral, 320 mg) of 1010 ng/mL and a half-life (Single ascending dose; human, plasma, oral, 320 mg, t 1/2 GM (%CVb), SAD 320 mg) of 96.8 h. The Tmax (Single ascending dose; human, plasma, oral, 320 mg, t max, h median (range), SAD 320 mg) was 6.99 h, the Cmax (Single ascending dose; human, plasma, oral, 640 mg) was 1460 ng/mL and the half-life (Single ascending dose; human, plasma, oral, 640 mg, t 1/2 GM (%CVb), SAD 640 mg) was 82.6 h. For the same molecule, the Tmax (Single ascending dose; human, plasma, oral, 640 mg, t max, h median (range), SAD 640 mg) was 7 h, the Cmax (Single ascending dose; human, plasma, oral, 800 mg) was 2860 ng/mL and the half-life (Single ascending dose; human, plasma, oral, 800 mg, t 1/2 GM (%CVb), SAD 800 mg) was 67.4 h. For the same molecule, the Tmax (Single ascending dose; human, plasma, oral, 800 mg, t max, h median (range), SAD 800 mg) was 18 h, the Tmax (Single ascending dose; human, plasma, oral, Median t max, all single doses except the 800-mg dose) was 7 to 8 h and the half-life (Single ascending dose; human, plasma, oral, t 1/2, range across doses, part 1 single doses) was 67 to 97 h. For the same molecule, the half-life (Single ascending dose; human, plasma, oral, terminal phase half-life, all doses following single and repeat dosing) was about 72 h, the “changes in laboratory analyses, clinical parameters, or suicidality” value (healthy participants; MAD) was “No significant changes” and the “deaths or SAEs” value (healthy participants; MAD) was “no deaths or SAEs”. The “Abdominal pain, n occurrences (% of cohort)” value (“Abdominal pain … (% of cohort)” for short) (healthy participants; MAD 25 mg QD) was 0, the “All-cause AEs Grade 2, n occurrences (% of cohort)” value (healthy participants; MAD 25 mg QD) was 0 and the “All-cause AEs Grade 3/4, n occurrences (% of cohort)” value (healthy participants; MAD 25 mg QD) was 0. The “All-cause AEs, n occurrences (% of cohort)” value (healthy participants; MAD 25 mg QD) was 0, the “Constipation, n occurrences (% of cohort)” value (shortened to “Constipation … (% of cohort)”) (healthy participants; MAD 25 mg QD) was 0 and the “Diarrhea, n occurrences (% of cohort)” value (healthy participants; MAD 25 mg QD) was 0. For the same molecule, the “Drug-related AEs Grade 2, n occurrences (% of cohort)” value (healthy participants; MAD 25 mg QD) was 0, the “Drug-related AEs Grade 3/4, n occurrences (% of cohort)” value (healthy participants; MAD 25 mg QD) was 0 and the “Drug-related AEs, n occurrences (% of cohort)” value (healthy participants; MAD 25 mg QD) was 0. The “Headache, n occurrences (% of cohort)” value (healthy participants; MAD 25 mg QD) was 0, the “MDSD, n occurrences (% of cohort)” value (healthy participants; MAD 25 mg QD) was 0 and the “Abdominal pain … (% of cohort)” value (healthy participants; MAD 50 mg QD) was 0. For the same molecule, the “All-cause AEs Grade 2, n occurrences (% of cohort)” value (healthy participants; MAD 50 mg QD) was 1 (14), the “All-cause AEs Grade 3/4, n occurrences (% of cohort)” value (healthy participants; MAD 50 mg QD) was 0 and the “All-cause AEs, n occurrences (% of cohort)” value (healthy participants; MAD 50 mg QD) was 3 (29). The “Constipation … (% of cohort)” value (healthy participants; MAD 50 mg QD) was 0, the “Diarrhea, n occurrences (% of cohort)” value (healthy participants; MAD 50 mg QD) was 0 and the “Drug-related AEs Grade 2, n occurrences (% of cohort)” value (healthy participants; MAD 50 mg QD) was 0. For the same molecule, the “Drug-related AEs Grade 3/4, n occurrences (% of cohort)” value (healthy participants; MAD 50 mg QD) was 0, the “Drug-related AEs, n occurrences (% of cohort)” value (healthy participants; MAD 50 mg QD) was 0 and the “Headache, n occurrences (% of cohort)” value (healthy participants; MAD 50 mg QD) was 1 (14). The “MDSD, n occurrences (% of cohort)” value (healthy participants; MAD 50 mg QD) was 1 (14), the “Abdominal pain … (% of cohort)” value (healthy participants; MAD 100 mg QD) was 0 and the “All-cause AEs Grade 2, n occurrences (% of cohort)” value (healthy participants; MAD 100 mg QD) was 0. The “All-cause AEs Grade 3/4, n occurrences (% of cohort)” value (healthy participants; MAD 100 mg QD) was 0, the “All-cause AEs, n occurrences (% of cohort)” value (healthy participants; MAD 100 mg QD) was 8 (71) and the “Constipation … (% of cohort)” value (healthy participants; MAD 100 mg QD) was 0. The “Diarrhea, n occurrences (% of cohort)” value (healthy participants; MAD 100 mg QD) was 0, the “Drug-related AEs Grade 2, n occurrences (% of cohort)” value (healthy participants; MAD 100 mg QD) was 0 and the “Drug-related AEs Grade 3/4, n occurrences (% of cohort)” value (healthy participants; MAD 100 mg QD) was 0. The “Drug-related AEs, n occurrences (% of cohort)” value (healthy participants; MAD 100 mg QD) was 1 (14), the “Headache, n occurrences (% of cohort)” value (healthy participants; MAD 100 mg QD) was 0 and the “MDSD, n occurrences (% of cohort)” value (healthy participants; MAD 100 mg QD) was 1 (14). For the same molecule, the “Abdominal pain … (% of cohort)” value (healthy participants; MAD 500 mg QW) was 1 (14), the “All-cause AEs Grade 2, n occurrences (% of cohort)” value (healthy participants; MAD 500 mg QW) was 0 and the “All-cause AEs Grade 3/4, n occurrences (% of cohort)” value (healthy participants; MAD 500 mg QW) was 0. For the same molecule, the “All-cause AEs, n occurrences (% of cohort)” value (healthy participants; MAD 500 mg QW) was 7 (57), the “Constipation … (% of cohort)” value (healthy participants; MAD 500 mg QW) was 0 and the “Drug-related AEs Grade 2, n occurrences (% of cohort)” value (healthy participants; MAD 500 mg QW) was 0. For the same molecule, the “Drug-related AEs Grade 3/4, n occurrences (% of cohort)” value (healthy participants; MAD 500 mg QW) was 0, the “Drug-related AEs, n occurrences (% of cohort)” value (healthy participants; MAD 500 mg QW) was 3 (43) and the “Headache, n occurrences (% of cohort)” value (healthy participants; MAD 500 mg QW) was 0. For the same molecule, the “MDSD, n occurrences (% of cohort)” value (healthy participants; MAD 500 mg QW) was 1 (14), the potency in vitro (HIV-1) was “low nanomolar” and the “increase in C max, tablet versus PiB” value ([1]; fed) was “approximately 37%”. The “increase in bioavailability by AUC0-24, tablet versus PiB” value ([1]; fed) was 38%, the “increase in bioavailability by AUC0-∞, tablet versus PiB” value ([1]; fed) was 35% and the Tmax ([1]; 100 mg PiB fed) was 9 h. For the same molecule, the Tmax ([1]; 100 mg tablet fasted) was 6 h, the Tmax ([1]; both tablet and PiB formulations under fed conditions) was 8 to 9 h and the “exposure in fed versus fasted states” value ([1]; tablet) was over 2 fold.
